Data published in ChEMBL document CHEMBL4382263, “Spirostaphylotrichin X from a Marine-Derived Fungus as an Anti-influenza Agent Targeting RNA Polymerase PB2” (J Nat Prod, 2018).
Activity calls are given as the source filed them. The calls are words filed in the database; no cut-off is given here.

Tested on: Influenza A virus
Experiment: Antiviral activity against Influenza A virus H5N1 pseudovirus harboring IAV (A/Thailand/Kan353/2004(H5N1))-HA/IAV (A/Thailand/Kan353/2004(H5N1))-NA/HIV core plasmids infected in MDCK cells assessed as pseudovirus neutralization incubated for 30 mins with virus followed by viral infection and measured after 48 hrs by luciferase reporter gene assay
Type: functional, organism-based
Outline: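 Pseudovirus incubated with varying compound concentrations for 30 min at 37 °C, then added to MDCK cells for 48 h. Lysates read for luciferase activity; VSV-G pseudovirus run as control.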

## CC/C=C1/C=CC(=O)[C@@H](O)[C@]12C(=O)N(OC)[C@@](C)(OC)[C@@H]2O
  Activity: inactive
